What is called inhibition is the change of the read-out against control, counted positive when it falls.

For test [1], the species on record is Cricetulus griseus. As to the kind of experiment: Percent inhibition against AHAT when compound 10 is used as substrate at 1 mM concentration. Summed up:
(§1)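 Partially purified hamster hepatic AHAT; 1 mM inhibitor (final) in ethanol was preincubated with enzyme for 5 min, then acyl donor (2.5 μmol) and 4-aminoazobenzene (0.375 μmol) were added. Mix: pyrophosphate buffer pH 7, DTT, KCl, 2.5 mL, 37 °C in air, read after 10 min. TCA-ethanol stop; spectrophotometric read-out of transacetylation. % inhibition vs control; three experiments in triplicate.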

The species entered for test [2] is Cricetulus griseus. The experiment in a line: Percent inhibition against AHAT when compound 8 is used as substrate at 1 mM concentration. Summed up:
as §1

The species named for test [3] is Cricetulus griseus. As to the kind of experiment: Inhibition of AHAT-catalyzed transacylation of 4-aminoazobenzene. The essentials: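 Partially purified hamster hepatic AHAT (2.5–3.75 mg protein) was preincubated 5 min with inhibitor (2.5 μmol in EtOH; 1 mM) before adding acyl-donor substrate (2.5 μmol) and 4-aminoazobenzene (0.375 μmol). The 2.5 mL mix held pyrophosphate pH 7, DTT and 1.15% KCl, at 37 °C in air. Stopped with TCA/EtOH; supernatant read spectrophotometrically (Booth). Percent inhibition vs control; three experiments in triplicate.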

As to p-Chloromercuribenzenesulfonate, the inhibition in the test listed under Cricetulus griseus [1] came to 96%; in the test filed under Cricetulus griseus [2] it was 92%.
Take `CCN1C(=O)C=CC1=O`: the inhibition in the test listed under Cricetulus griseus [1] was 86%; in the test filed under Cricetulus griseus [2], 77%.
In the test listed under Cricetulus griseus [3], `CC(=O)Nc1ccc(-c2ccccc2)cc1` returned a Transacetylation rate of 0.27 nmol/min/mg.
In the case of `CC(=O)Nc1ccc(-c2ccccc2)cc1O`, the Transacetylation rate in the test listed under Cricetulus griseus [3] amounted to 0.69 nmol/min/mg.
For the compound `O=C(CO)Nc1ccc(-c2ccccc2)cc1`, in the test listed under Cricetulus griseus [3], the Transacetylation rate turned out to be 0.03 nmol/min/mg.
Take `CC(=O)Nc1ccc2c(c1O)Cc1ccccc1-2`: in the test listed under Cricetulus griseus [3], the Transacetylation rate was found to be 0.11 nmol/min/mg.
As for `CC(=O)Nc1cc2c(cc1O)-c1ccccc1C2`, in the test listed under Cricetulus griseus [3], the Transacetylation rate was determined as 0.05 nmol/min/mg.
Compound `CC(=O)N(O)c1ccc(-c2ccccc2)cc1` returned a Transacetylation rate in the test listed under Cricetulus griseus [3] of 13.3 nmol/min/mg.
Take `O=C(CO)Nc1ccc2c(c1)Cc1ccccc1-2`: the Transacetylation rate in the test listed under Cricetulus griseus [3] amounted to 0.02 nmol/min/mg.
`CC(=O)N(O)c1ccc(/C=C/c2ccccc2)cc1` had a Transacetylation rate in the test filed under Cricetulus griseus [3] of 9.73 nmol/min/mg.
`NC(=O)CI`: the inhibition in the test filed under Cricetulus griseus [1] and in the test filed under Cricetulus griseus [2] was 99% in each case.
In the case of `O=C(CO)Nc1ccc(/C=C/c2ccccc2)cc1`, in the test filed under Cricetulus griseus [3], the Transacetylation rate amounted to 0.18 nmol/min/mg.
For `CC(=O)N(O)c1ccc2c(c1)Cc1ccccc1-2`, in the test filed under Cricetulus griseus [3], the Transacetylation rate came to 19.3 nmol/min/mg.

(Values after ChEMBL document CHEMBL1122423, “N-arylhydroxamic acid N,O-acyltransferase. Positional requirements for the substrate hydroxyl group” (J Med Chem, 1983).)
